This note sets out measurements from ChEMBL document CHEMBL1268869, “Structural optimization and biological evaluation of substituted bisphenol A derivatives as beta-amyloid peptide aggregation inhibitors” (J Med Chem, 2010).

SMILES strings stand for the structures. Activity calls are given as the source filed them. The calls are words filed in the database; no cut-off is given here.

Data set [1] is described as follows: Inhibition of amyloid beta (1-42) aggregation by thioflavin T fluorescence method. The essentials: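 Compound (2 μL of 0.1–10.0 mM) was mixed with 4 μL of 50 μM Aβ1-42 in PBS pH 7.4 containing 11% ethanol, 2 h at room temperature. Then 40 μM ThT in PBS/10% ethanol was added. Fluorescence was read with excitation 430 nm and emission 488 nm.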
Data set [2] is described as follows: Inhibition of amyloid beta (12-28) fibrillation assessed as increase in beta-sheet conformation at 3:1 compound to protein ratio by CD spectroscopy assay. Particulars: concentration not given here. In short, it runs like this: (§1)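 HFIP-treated Aβ12-28 was dissolved in 50% TFE/water at 80 μM, with compound at 1:3 protein:compound. CD spectra were taken in a 0.1 cm path cuvette. Secondary-structure content (helix, β-sheet, turn) was obtained by spectral deconvolution.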

A short description of data set [3]: Inhibition of amyloid beta (12-28) fibrillation assessed as increase in beta-turn conformational component at 3:1 compound to protein ratio by CD spectroscopy assay. The conditions noted are these: concentration not given here. The essentials:
as §1

Data set [4] is described as follows: Inhibition of amyloid beta (1 to 42) fibrillation after 5 days at 37 degC by PICUP assay. In short, it runs like this:
(§2)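 Aβ1-42 was HFIP-treated, sonicated 30 min, dried under nitrogen and redissolved in water. Photo-crosslinking used Ru(bpy)3Cl2 and APS (Aβ/Ru/APS 1/4/80) under a 150 W xenon lamp for 3 s, then quench, 95 C for 5 min and 15% tricine SDS-PAGE. Monomer/(dimer+tetramer) band pixels were compared.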

Data set [5] can be described thus: Inhibition of amyloid beta (1 to 42) fibrillation after 5 days at -80 degC by PICUP assay. The essentials: as §2
Data set [6] has as its system PC-12. Briefly: Cytotoxicity against rat PC12 cells at 1 uM by MTT assay. The data set is classed as cell-based. The conditions noted are these: pc-12, 1 µM. The essentials: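 Differentiated PC-12 cells in DMEM with 10% heat-inactivated FBS and 2 mM L-glutamine, 37 C, 5% CO2. Plated at 10 000 cells/well and treated 24 h later with compound diluted in medium (0.1 nM to 100 μM) for 48 h. MTT read at 570 nm. Viability scaled between media and 5 μM staurosporine controls. At least 3 independent experiments × 3 replicates.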
On the technique in general: Tetrazolium dyes change colour on reduction, which living cells bring about.

Data set [7] relates to PC-12. Description: Neuroprotective activity against rat PC12 cells assessed as reversal of amyloid beta (1 to 42)-induced neuronal damage in at 1 uM after 48 hrs by MTT assay. The data set is classed as functional. The essentials: (§3)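 Differentiated PC-12 cells (10 000/well) received compound diluted in Aβ1-42 solution (5% DMSO water stock), giving final 10 μM Aβ1-42 with 0–3 μM compound (0.01–3 μM; dose curve 0.003–3 μM), for 48 h. MTT absorbance at 570 nm was normalized to full-kill and media controls. 3 independent experiments × 3 replicates.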

Data set [8] deals with PC-12. Briefly: Neuroprotective activity against rat PC12 cells assessed as reversal of amyloid beta (1 to 42)-induced neuronal damage in at 3 uM after 48 hrs by MTT assay. The data set is classed as functional. The essentials:
as §3

Data set [9] deals with PC-12. Description: Neuroprotective activity against rat PC12 cells assessed as reversal of amyloid beta (1 to 42)-induced neuronal damage after 48 hrs by MTT assay. The data set is classed as functional, cell-based. In short, it runs like this:
as §3

A short description of data set [10]: Inhibition of gamma-secretase by fluorogenic substrate assay. In short, it runs like this:
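Membrane protein (10 μg/well) was incubated with 6 μM fluorogenic substrate and compound in reaction buffer, 100 μL final, at 37 C for 5 h. Fluorescence was read at excitation 355 nm and emission 440 nm. L685,458 was the reference inhibitor. Dose-response curves were fitted by nonlinear regression.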

The nature of data set [11]: Inhibition of amyloid beta (1 to 42) fibrillation after 27 days by AFM assay. The conditions noted are these: in the assay text read “after 17 days” for “after 27 days”. In short, it runs like this: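 For fibril formation, 200 μM Aβ1-42 in water/DMSO was kept 17 days at 37 C. These fibrils were then incubated with compound (10 mM stock) or DMSO for 27 days at 37 C. Samples were diluted 5-fold in water, dried on mica and imaged by tapping-mode AFM.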

Data set [12] is described as follows: Inhibition of amyloid beta (12-28) fibrillation assessed as decrease in alpha-helix component at 3:1 compound to protein ratio by CD spectroscopy assay. The conditions noted are these: concentration not given here.

As to `CN1CCN(CC(O)COc2c(Br)cc(C(c3cc(Br)c(OCC(O)CN4CCN(C)CC4)c(Br)c3)(C(F)(F)F)C(F)(F)F)cc2Br)CC1` (stereo not drawn), the IC50 (in general, the midpoint of a concentration-inhibition curve) in [1] (read-out: IC50) was found to be 24 µM.

Consider `CN1CCN(CC(O)COc2ccc(C(C)(C)c3ccc(OCC(O)CN4CCN(C)CC4)cc3)cc2)CC1` (stereo not drawn), for which, in data set [1], the IC50 entry was “Not Active”.

Regarding `Cc1cc(C(C)(C)c2cc(C)c(OCC(O)CN3CCOCC3)c(C)c2)cc(C)c1OCC(O)CN1CCOCC1` (stereo not drawn), the IC50 entry in [1] is recorded as “Not Active”.

`Cc1cc(C2(c3cc(C)c(OCC(O)CN4CCOCC4)c(C)c3)CCCCCC2)cc(C)c1OCC(O)CN1CCOCC1` (stereo not drawn): the IC50 entry in data set [1] is reported as “Not Active”.

Consider `CC(C)(C)c1ccc(NCC(O)COc2c(Br)cc(C(C)(C)c3cc(Br)c(OCC(O)CNc4ccc(C(C)(C)C)cc4)c(Br)c3)cc2Br)cc1` (stereo not drawn), for which, in data set [1], the half-inhibitory concentration (IC50) entry is reported as “Not Active”.

Consider `CC(c1cc(Br)c(OCC(O)CN2CCN(C)CC2)c(Br)c1)c1cc(Br)c(OCC(O)CN2CCN(C)CC2)c(Br)c1` (stereo not drawn), for which the IC50 in [1] (read-out: IC50) amounted to 25 µM.

Consider `CC(C)(c1cc(Br)c(OCC(O)CN2CCOCC2)c(Br)c1)c1cc(Br)c(OCC(O)CN2CCOCC2)c(Br)c1` (stereo not drawn), for which, in [1] (read-out: IC50), the IC50 is 26 µM.

As for `OC(COc1c(Br)cc(C2(c3cc(Br)c(OCC(O)CN4CCOCC4)c(Br)c3)CCCC2)cc1Br)CN1CCOCC1` (stereo not drawn), in [1], the IC50 result was “Not Active”.

Regarding `Cc1cc(C(C)(C)c2cc(C)c(OCC(O)CN3CCN(C)CC3)c(C)c2)cc(C)c1OCC(O)CN1CCN(C)CC1` (stereo not drawn), in data set [1], the IC50 result was “Not Active”.

As to `Cc1cc(C(C)(C)c2cc(C)c(OCC(O)CN3CCN(Cc4ccccc4)CC3)c(C)c2)cc(C)c1OCC(O)CN1CCN(Cc2ccccc2)CC1` (stereo not drawn), the IC50 in [1] (read-out: IC50) is 6.2 µM.

On to `Cc1cc(C(C)(C)c2cc(C)c(OCC(O)CNc3ccc(C(C)(C)C)cc3)c(C)c2)cc(C)c1OCC(O)CNc1ccc(C(C)(C)C)cc1` (stereo not drawn), for which the half-maximal inhibitory concentration (IC50) entry in data set [1] is reported as “Not Active”.

Turning to `Cc1cc(C(C)(C)c2ccc(OCC(O)CN3CCOCC3)c(C)c2)ccc1OCC(O)CN1CCOCC1` (stereo not drawn), in data set [1], the IC50 entry was “Not Active”.

Turning to `Cc1cc(C(C)(C)c2cc(C)c(OCC(O)CN3CCCC3)c(C)c2)cc(C)c1OCC(O)CN1CCCC1` (stereo not drawn), the IC50 in [1] (read-out: IC50) amounted to 11 µM.

For `CC1CC(C)CN(CC(O)COc2c(Br)cc(C(C)(C)c3cc(Br)c(OCC(O)CN4CC(C)CC(C)C4)c(Br)c3)cc2Br)C1` (stereo not drawn), the 50% inhibitory concentration (IC50) in [1] (read-out: IC50) came to 4.8 µM; in the data set on PC-12 [9] (PC-12, 48 h), 0.8 µM; in data set [10], 5.57 µM. Moreover, the inhibition (commonly the percentage by which the read-out fell short of the control) in [2] turned out to be 17.4%; in data set [3], 13.7%; in [12], 40.4%. For the same compound, the inhibition result in [4], in data set [5] and in data set [11] was “Active” in each case. In addition, the Activity result with PC-12 [6] was “Non-toxic”; in the data set with PC-12 [7] it was 96.6%; in the data set with PC-12 [8], 104.2%; with PC-12 [9], “Dose-dependent effect”.

On to `Cc1cc(C(C)(C)c2cc(C)c(OCC(O)CN3CCN(C(=O)OC(C)(C)C)CC3)c(C)c2)cc(C)c1OCC(O)CN1CCN(C(=O)OC(C)(C)C)CC1` (stereo not drawn), for which the results for the IC50 in data set [1] (read-out: IC50) and in data set [10] were 0.4 µM and 1.82 µM, respectively.

Turning to `Cc1cc(C(C)(C)c2cc(C)c(OCC(O)CN3CCC4(CC3)OCCO4)c(C)c2)cc(C)c1OCC(O)CN1CCC2(CC1)OCCO2` (stereo not drawn), the IC50 in data set [1] (read-out: IC50) is 20 µM.

For `OC(COc1ccc(C(c2ccc(OCC(O)CN3CCOCC3)cc2)(C(F)(F)F)C(F)(F)F)cc1)CN1CCOCC1` (stereo not drawn), the IC50 entry in data set [1] was “Not Active”.

On to `CN1CCN(CC(O)COc2c(Br)cc(C3(c4cc(Br)c(OCC(O)CN5CCN(C)CC5)c(Br)c4)CCCC3)cc2Br)CC1` (stereo not drawn), for which the half-inhibitory concentration (IC50) in data set [1] (read-out: IC50) was determined as 24 µM.

`CCCCN(CCCC)CC(O)COc1c(Br)cc(C(C)(C)c2cc(Br)c(OCC(O)CN(CCCC)CCCC)c(Br)c2)cc1Br` (stereo not drawn): the IC50 in data set [1] (read-out: IC50) is 0.27 µM.

For `CN1CCN(CC(O)COc2c(Br)cc(C(C)(C)c3cc(Br)c(OCC(O)CN4CCN(C)CC4)c(Br)c3)cc2Br)CC1` (stereo not drawn), the IC50 in data set [1] (read-out: IC50) stood at 23 µM.

In the case of `Cc1cc(C2(c3cc(C)c(OCC(O)CN4CCN(C)CC4)c(C)c3)CCCCCC2)cc(C)c1OCC(O)CN1CCN(C)CC1` (stereo not drawn), the IC50 in data set [1] (read-out: IC50) stood at 32 µM.

As to `OC(COc1c(Br)cc(C(c2cc(Br)c(OCC(O)CN3CCOCC3)c(Br)c2)(C(F)(F)F)C(F)(F)F)cc1Br)CN1CCOCC1` (stereo not drawn), the IC50 result in [1] was “Not Active”.

Consider `CC(C)(c1ccc(OCC(O)CN2CCCCC2)cc1)c1ccc(OCC(O)CN2CCCCC2)cc1` (stereo not drawn), for which, in [1] (read-out: IC50), the IC50 worked out at 110 µM.

As for `Cc1cc(C)cc(NCC(O)COc2c(C)cc(C(C)(C)c3cc(C)c(OCC(O)CNc4cc(C)cc(C)c4)c(C)c3)cc2C)c1` (stereo not drawn), in data set [1], the IC50 entry is listed as “Not Active”.

With `Cc1cc(C(C)(C)c2cc(C)c(OCC(O)CN3CCCCCC3)c(C)c2)cc(C)c1OCC(O)CN1CCCCCC1` (stereo not drawn), the IC50 in data set [1] (read-out: IC50) is 6.2 µM.

Take `Cc1cc(C2(c3cc(C)c(OCC(O)CN4CCOCC4)c(C)c3)CCCCC2)cc(C)c1OCC(O)CN1CCOCC1` (stereo not drawn): the half-maximal inhibitory concentration (IC50) result in [1] was “Not Active”.

As to `Cc1cc(C(C)(C)c2cc(C)c(OCC(O)CN3CC(C)CC(C)C3)c(C)c2)cc(C)c1OCC(O)CN1CC(C)CC(C)C1` (stereo not drawn), the IC50 in data set [1] (read-out: IC50) was 8.9 µM.

As to `Cc1cc(C2(c3cc(C)c(OCC(O)CN4CCN(C)CC4)c(C)c3)CCCCC2)cc(C)c1OCC(O)CN1CCN(C)CC1` (stereo not drawn), in [1] (read-out: IC50), the 50% inhibitory concentration (IC50) was determined as 70 µM.

In the case of `Cc1cc(C(C)(C)c2cc(C)c(OCC(O)CN3CCCCC3)c(C)c2)cc(C)c1OCC(O)CN1CCCCC1` (stereo not drawn), the IC50 in data set [1] (read-out: IC50) amounted to 43 µM.

For `Cc1cc(C2(c3cc(C)c(OCC(O)CN4CCN(C)CC4)c(C)c3)CCCC2)cc(C)c1OCC(O)CN1CCN(C)CC1` (stereo not drawn), the half-inhibitory concentration (IC50) in data set [1] (read-out: IC50) stood at 56 µM.

Consider `Cc1cc(C2(c3cc(C)c(OCC(O)CN4CCOCC4)c(C)c3)CCCC2)cc(C)c1OCC(O)CN1CCOCC1` (stereo not drawn), for which the IC50 entry in data set [1] is on record as “Not Active”.

In the case of `CN1CCN(CC(O)COc2ccc(C(c3ccc(OCC(O)CN4CCN(C)CC4)cc3)(C(F)(F)F)C(F)(F)F)cc2)CC1` (stereo not drawn), the IC50 in [1] (read-out: IC50) is 380 µM.

As for `CC(C)(c1ccc(OCC(O)CN2CCOCC2)cc1)c1ccc(OCC(O)CN2CCOCC2)cc1` (stereo not drawn), the 50% inhibitory concentration (IC50) result in [1] is listed as “Not Active”.

In the case of `CN1CCN(CC(O)COc2ccc(C3(c4ccc(OCC(O)CN5CCN(C)CC5)c(Br)c4)CCCCC3)cc2Br)CC1` (stereo not drawn), the IC50 in data set [1] (read-out: IC50) amounted to 13 µM.

With `CC(C)(c1cc(Br)c(OCC(O)CN2CCC3(CC2)OCCO3)c(Br)c1)c1cc(Br)c(OCC(O)CN2CCC3(CC2)OCCO3)c(Br)c1` (stereo not drawn), in data set [1] (read-out: IC50), the IC50 stood at 4.7 µM.
